Columns and labels:
[1] = target: Microtubule-associated protein tau (Homo sapiens, UniProt P10636); assay: Inhibition of tau (unknown origin) aggregation expressed in Escherichia coli BL21 (DE3)
How it was run: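 E. coli BL21(DE3) carrying pTARA (T7 RNA polymerase under PBAD) and pRKT42 (four-repeat tau) grown at 37 °C in M9 with 0.5% glucose, antibiotics and 250 μM ThS to OD600 0.6. […] ThS fluorescence ex 430/em 485 nm, normalized to tau-expressing cells (100%) and non-expressing cells (0%); OD600 checked for growth.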

[2] = Cytotoxicity against mouse brain Primary embryonic cortical cell assessed as cell death at 2.5 uM incubated for 4 hrs by propidium iodide dye based spectrofluorometric analysis relative to control; format: toxicity
How it was run: (§1)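 Primary cortical cultures from E16.5 mouse embryo brains, trypsinized, plated on poly-D-lysine, grown in Neurobasal with glutamine, glucose, 5% horse serum and B27; compounds added at 4 DIV. Propidium iodide 30 μM; baseline F1 read 1 h after PI; ex 530/em 645 nm. Fmax after digitonin permeabilization. % death = 100×(Fn−F1)/(Fmax−F1); mean of three independent experiments.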

Acetylcholinesterase [3] = target: Acetylcholinesterase (Homo sapiens, UniProt P22303); assay: Inhibition of human recombinant AChE using acetylthiocholine iodide as substrate preincubated for 20 mins followed by substrate addition by DTNB reagent based Ellman's method
Sequence of Acetylcholinesterase (Homo sapiens, UniProt P22303) (P22303 whole entry): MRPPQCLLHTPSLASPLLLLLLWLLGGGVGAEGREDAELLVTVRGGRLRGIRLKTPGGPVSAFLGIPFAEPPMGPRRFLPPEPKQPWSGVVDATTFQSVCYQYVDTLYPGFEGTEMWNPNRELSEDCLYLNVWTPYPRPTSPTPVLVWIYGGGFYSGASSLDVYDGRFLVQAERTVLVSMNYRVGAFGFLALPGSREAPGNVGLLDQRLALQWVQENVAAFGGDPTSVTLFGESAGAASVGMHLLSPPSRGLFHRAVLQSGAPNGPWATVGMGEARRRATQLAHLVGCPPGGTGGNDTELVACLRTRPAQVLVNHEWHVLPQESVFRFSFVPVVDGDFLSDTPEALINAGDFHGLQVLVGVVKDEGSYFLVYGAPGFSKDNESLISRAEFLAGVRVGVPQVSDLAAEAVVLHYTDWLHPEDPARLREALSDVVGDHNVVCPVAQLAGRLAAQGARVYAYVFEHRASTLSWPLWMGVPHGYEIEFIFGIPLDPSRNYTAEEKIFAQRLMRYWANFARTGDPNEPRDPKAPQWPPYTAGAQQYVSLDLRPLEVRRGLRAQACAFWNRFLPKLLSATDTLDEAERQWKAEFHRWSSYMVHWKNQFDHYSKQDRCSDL

[4] = Cytotoxicity against mouse brain Primary embryonic cortical cell assessed as cell death at 5 uM incubated for 1 hr by propidium iodide dye based spectrofluorometric analysis relative to control; format: toxicity; how it was run: as §1
[5] = Cytotoxicity against mouse brain Primary embryonic cortical cell assessed as cell death at 10 uM incubated for 5 hrs by propidium iodide dye based spectrofluorometric analysis relative to control; format: toxicity; how it was run: as §1
[6] = Cytotoxicity against mouse brain Primary embryonic cortical cell assessed as cell death at 2.5 uM incubated for 48 hrs by propidium iodide dye based spectrofluorometric analysis relative to control; format: toxicity; how it was run: as §1
[7] = Cytotoxicity against mouse brain Primary embryonic cortical cell assessed as cell death at 2.5 uM incubated for 24 hrs by propidium iodide dye based spectrofluorometric analysis relative to control; format: toxicity; how it was run: as §1
[8] = Cytotoxicity against mouse brain Primary embryonic cortical cell assessed as cell death at 5 uM incubated for 3 hrs by propidium iodide dye based spectrofluorometric analysis relative to control; format: toxicity; how it was run: as §1
Cholinesterase [9] = target: Cholinesterase (Homo sapiens, UniProt P06276); assay: Inhibition of human recombinant BChE using acetylthiocholine iodide as substrate at 10 uM preincubated for 20 mins followed by substrate addition by DTNB reagent based Ellman's method relative to control
Sequence of Cholinesterase (Homo sapiens, UniProt P06276) (P06276 whole entry): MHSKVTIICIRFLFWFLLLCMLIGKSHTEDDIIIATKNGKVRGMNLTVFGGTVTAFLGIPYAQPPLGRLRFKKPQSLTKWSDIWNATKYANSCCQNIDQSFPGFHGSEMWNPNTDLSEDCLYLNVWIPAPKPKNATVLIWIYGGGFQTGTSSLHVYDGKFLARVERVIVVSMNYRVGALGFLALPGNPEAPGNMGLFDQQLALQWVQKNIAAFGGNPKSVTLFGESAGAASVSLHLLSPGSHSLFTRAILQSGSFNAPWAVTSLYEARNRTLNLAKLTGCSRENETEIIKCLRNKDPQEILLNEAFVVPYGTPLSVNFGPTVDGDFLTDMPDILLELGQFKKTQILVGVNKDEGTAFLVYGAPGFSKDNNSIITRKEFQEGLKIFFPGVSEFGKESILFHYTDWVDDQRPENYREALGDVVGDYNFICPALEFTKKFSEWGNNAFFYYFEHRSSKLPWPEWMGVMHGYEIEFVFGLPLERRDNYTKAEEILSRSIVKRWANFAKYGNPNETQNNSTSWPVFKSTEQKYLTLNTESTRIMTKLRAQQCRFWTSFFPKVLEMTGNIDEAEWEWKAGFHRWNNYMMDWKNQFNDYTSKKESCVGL
How it was run: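 Human BChE activity was read by the Ellman spectrophotometric method. Results are % inhibition at a single 10 μM inhibitor concentration. Values are means of three independent experiments.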

[10] = Cytotoxicity against mouse brain Primary embryonic cortical cell assessed as cell death at 2.5 uM incubated for 72 hrs by propidium iodide dye based spectrofluorometric analysis relative to control; format: toxicity; how it was run: as §1
[11] = Cytotoxicity against mouse brain Primary embryonic cortical cell assessed as cell death at 10 uM incubated for 4 hrs by propidium iodide dye based spectrofluorometric analysis relative to control; format: toxicity; how it was run: as §1
[12] = Cytotoxicity against mouse brain Primary embryonic cortical cell assessed as cell death at 2.5 uM incubated for 6 hrs by propidium iodide dye based spectrofluorometric analysis relative to control; format: toxicity; how it was run: as §1
[13] = Cytotoxicity against mouse brain Primary embryonic cortical cell assessed as cell death at 30 uM incubated for 4 hrs by propidium iodide dye based spectrofluorometric analysis relative to control; format: toxicity; how it was run: as §1
[14] = Cytotoxicity against mouse brain Primary embryonic cortical cell assessed as cell death at 2.5 uM incubated for 1 hr by propidium iodide dye based spectrofluorometric analysis relative to control; format: toxicity; how it was run: as §1
[15] = Cytotoxicity against mouse brain Primary embryonic cortical cell assessed as cell death at 2.5 uM incubated for 5 hrs by propidium iodide dye based spectrofluorometric analysis relative to control; format: toxicity; how it was run: as §1
Acetylcholinesterase [16] = target: Acetylcholinesterase (Electrophorus electricus, UniProt O42275); assay: Inhibition of electric eel AChE using acetylthiocholine iodide as substrate preincubated for 20 mins followed by substrate addition by DTNB reagent based Ellman's method
Sequence of Acetylcholinesterase (Electrophorus electricus, UniProt O42275) (O42275 whole entry): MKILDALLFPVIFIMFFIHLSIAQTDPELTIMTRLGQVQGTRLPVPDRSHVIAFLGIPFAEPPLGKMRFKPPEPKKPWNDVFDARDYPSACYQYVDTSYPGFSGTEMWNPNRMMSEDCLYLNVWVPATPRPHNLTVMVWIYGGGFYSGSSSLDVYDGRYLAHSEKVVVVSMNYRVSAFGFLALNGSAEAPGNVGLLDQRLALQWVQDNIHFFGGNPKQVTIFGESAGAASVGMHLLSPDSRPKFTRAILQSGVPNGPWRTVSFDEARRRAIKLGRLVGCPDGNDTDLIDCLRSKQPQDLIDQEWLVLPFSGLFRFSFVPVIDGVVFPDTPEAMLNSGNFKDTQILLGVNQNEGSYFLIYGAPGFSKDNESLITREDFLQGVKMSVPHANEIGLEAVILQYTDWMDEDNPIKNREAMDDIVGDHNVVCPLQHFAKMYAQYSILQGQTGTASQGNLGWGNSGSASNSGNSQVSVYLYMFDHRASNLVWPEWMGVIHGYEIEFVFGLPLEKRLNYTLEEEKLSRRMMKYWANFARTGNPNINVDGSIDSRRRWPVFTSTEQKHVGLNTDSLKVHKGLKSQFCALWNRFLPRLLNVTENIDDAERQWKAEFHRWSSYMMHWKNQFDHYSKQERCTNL

[17] = Cytotoxicity against mouse brain Primary embryonic cortical cell assessed as cell death at 5 uM incubated for 5 hrs by propidium iodide dye based spectrofluorometric analysis relative to control; format: toxicity; how it was run: as §1
[18] = Cytotoxicity against mouse brain Primary embryonic cortical cell assessed as cell death at 10 uM incubated for 48 hrs by propidium iodide dye based spectrofluorometric analysis relative to control; format: toxicity; how it was run: as §1
[19] = Cytotoxicity against mouse brain Primary embryonic cortical cell assessed as cell death at 30 uM incubated for 72 hrs by propidium iodide dye based spectrofluorometric analysis relative to control; format: toxicity; how it was run: as §1
[20] = Cytotoxicity against mouse brain Primary embryonic cortical cell assessed as cell death at 30 uM incubated for 5 hrs by propidium iodide dye based spectrofluorometric analysis relative to control; format: toxicity; how it was run: as §1
[21] = Cytotoxicity against rat Primary cerebellar granule neuron assessed as cell viability at 10 uM relative to control; format: toxicity, cell-based, Cerebellar granule neurone; conditions: primary cerebellar granule neurons, read-out: Activity
[22] = Cytotoxicity against mouse brain Primary embryonic cortical cell assessed as cell death at 5 uM incubated for 4 hrs by propidium iodide dye based spectrofluorometric analysis relative to control; format: toxicity; how it was run: as §1
[23] = Cytotoxicity against mouse brain Primary embryonic cortical cell assessed as cell death at 30 uM incubated for 6 hrs by propidium iodide dye based spectrofluorometric analysis relative to control; format: toxicity; how it was run: as §1
[24] = Cytotoxicity against mouse brain Primary embryonic cortical cell assessed as cell death at 10 uM incubated for 72 hrs by propidium iodide dye based spectrofluorometric analysis relative to control; format: toxicity; how it was run: as §1
[25] = Cytotoxicity against mouse brain Primary embryonic cortical cell assessed as cell death at 10 uM incubated for 1 hr by propidium iodide dye based spectrofluorometric analysis relative to control; format: toxicity; how it was run: as §1
[26] = Cytotoxicity against mouse brain Primary embryonic cortical cell assessed as cell death at 30 uM incubated for 1 hr by propidium iodide dye based spectrofluorometric analysis relative to control; format: toxicity; how it was run: as §1
[27] = Cytotoxicity against mouse brain Primary embryonic cortical cell assessed as cell death at 2.5 uM incubated for 3 hrs by propidium iodide dye based spectrofluorometric analysis relative to control; format: toxicity; how it was run: as §1
[28] = Cytotoxicity against mouse brain Primary embryonic cortical cell assessed as cell death at 10 uM incubated for 3 hrs by propidium iodide dye based spectrofluorometric analysis relative to control; format: toxicity; how it was run: as §1
[29] = Cytotoxicity against mouse brain Primary embryonic cortical cell assessed as cell death at 30 uM incubated for 3 hrs by propidium iodide dye based spectrofluorometric analysis relative to control; format: toxicity; how it was run: as §1
Cholinesterase [30] = target: Cholinesterase (Equus caballus, UniProt P81908); assay: Inhibition of equine serum BChE using butyrylthiocholine iodide as substrate preincubated for 20 mins followed by substrate addition by DTNB reagent based Ellman's method; format: cell-free
Sequence of Cholinesterase (Equus caballus, UniProt P81908) (P81908 whole entry): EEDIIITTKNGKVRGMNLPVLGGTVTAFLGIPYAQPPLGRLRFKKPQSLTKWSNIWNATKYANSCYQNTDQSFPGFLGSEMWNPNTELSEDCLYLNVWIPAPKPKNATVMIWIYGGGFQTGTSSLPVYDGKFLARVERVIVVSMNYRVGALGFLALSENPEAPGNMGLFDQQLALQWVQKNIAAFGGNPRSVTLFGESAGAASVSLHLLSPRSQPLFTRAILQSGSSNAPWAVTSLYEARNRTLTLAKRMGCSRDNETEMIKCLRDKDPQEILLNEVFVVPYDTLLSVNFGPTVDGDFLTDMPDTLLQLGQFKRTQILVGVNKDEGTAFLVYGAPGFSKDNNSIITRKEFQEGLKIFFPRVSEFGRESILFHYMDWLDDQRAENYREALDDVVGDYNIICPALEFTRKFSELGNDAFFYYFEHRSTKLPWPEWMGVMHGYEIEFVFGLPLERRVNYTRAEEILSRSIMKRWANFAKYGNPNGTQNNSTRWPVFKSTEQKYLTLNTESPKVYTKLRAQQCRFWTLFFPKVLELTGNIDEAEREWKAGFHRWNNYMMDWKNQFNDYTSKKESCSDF

[31] = Cytotoxicity against mouse brain Primary embryonic cortical cell assessed as cell death at 10 uM incubated for 6 hrs by propidium iodide dye based spectrofluorometric analysis relative to control; format: toxicity; how it was run: as §1
[32] = Cytotoxicity against mouse brain Primary embryonic cortical cell assessed as cell death at 5 uM incubated for 2 hrs by propidium iodide dye based spectrofluorometric analysis relative to control; format: toxicity; how it was run: as §1
[33] = Cytotoxicity against mouse brain Primary embryonic cortical cell assessed as cell death at 5 uM incubated for 6 hrs by propidium iodide dye based spectrofluorometric analysis relative to control; format: toxicity; how it was run: as §1

Sequence of Microtubule-associated protein tau (P10636 whole entry): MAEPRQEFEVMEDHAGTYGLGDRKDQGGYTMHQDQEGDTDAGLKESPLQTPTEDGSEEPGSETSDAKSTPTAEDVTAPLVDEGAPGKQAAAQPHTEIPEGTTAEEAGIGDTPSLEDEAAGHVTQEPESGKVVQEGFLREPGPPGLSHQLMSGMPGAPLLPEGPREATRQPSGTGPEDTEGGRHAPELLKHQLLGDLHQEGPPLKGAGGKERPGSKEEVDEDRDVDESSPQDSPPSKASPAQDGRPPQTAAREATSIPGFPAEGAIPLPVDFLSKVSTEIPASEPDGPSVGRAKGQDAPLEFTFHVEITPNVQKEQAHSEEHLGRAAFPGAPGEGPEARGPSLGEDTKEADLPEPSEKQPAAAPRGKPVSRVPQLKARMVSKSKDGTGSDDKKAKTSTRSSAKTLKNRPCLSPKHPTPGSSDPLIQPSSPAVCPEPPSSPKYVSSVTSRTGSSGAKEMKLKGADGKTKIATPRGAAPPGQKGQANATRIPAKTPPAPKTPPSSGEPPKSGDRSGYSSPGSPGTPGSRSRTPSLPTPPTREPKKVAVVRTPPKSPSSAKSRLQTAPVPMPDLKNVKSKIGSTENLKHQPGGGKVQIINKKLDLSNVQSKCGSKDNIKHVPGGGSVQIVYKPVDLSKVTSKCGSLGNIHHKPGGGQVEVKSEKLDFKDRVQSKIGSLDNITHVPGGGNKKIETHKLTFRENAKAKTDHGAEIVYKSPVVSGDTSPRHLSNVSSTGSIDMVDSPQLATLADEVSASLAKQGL

Compound `COc1ccc2sc3c(C)ccc(NCCC4CCN(C)CC4)c3c(=O)c2c1` has an IC50 [1] of 1.8 µM, an Activity [2] of 17.4% and an IC50 (Acetylcholinesterase [3]) of 16.1 µM. The Activity [4] was 1.6%, the Activity [5] was 54.4% and the Activity [6] was 81.5%. It also gave an Activity [7] of 76.2%, an Activity [8] of 15.8% and an inhibition (Cholinesterase [9]) of 16%. The Activity [10] was 77.8%, the Activity [11] was 52.6% and the Activity [12] was 29.9%. It also gave an Activity [13] of 56.1%, an Activity [14] of 2.9% and an Activity [15] of 23.8%. It also gave an IC50 (Acetylcholinesterase [16]) of 4.4 µM, an Activity [17] of 32.6% and an Activity [18] of 84.1%. It also gave an Activity [19] of 89.4%, an Activity [20] of 60.4% and a viability at 10 µM [21] of 30%. It also gave an Activity [22] of 25.8%, an Activity [23] of 61.9% and an Activity [24] of 92.4%. The Activity [25] was 16.7%, the Activity [26] was 28.5% and the Activity [27] was 8.5%. It also gave an Activity [28] of 48.9%, an Activity [29] of 54.7% and an IC50 (Cholinesterase [30]) of 0.96 µM. It also gave an Activity [31] of 55.7%, an Activity [32] of 7.6% and an Activity [33] of 41.4%.
